{
  "source": "paper PMC3464052",
  "about": "(Journal of medicinal chemistry, 2012)",
  "key": {"[1]": {"molecular_target": "T1, human α4β2-nAChRs (Homo sapiens, UniProt P17787+P43681)", "conditions": "cited from earlier work"}, "[2]": {"test_system": "mice", "assay": "SmartCube automated behavioral signature", "assay_type": "in vivo, mouse", "conditions": "i.p., 15 min before testing"}, "[3]": {"molecular_target": "Ct-AChBP (Capitella teleta, UniProt I6L8L2)", "assay": "biochemical", "assay_type": "binding"}, "[4]": {"conditions": "1 h incubation, starting concentration 1 μM; ref [16]; cited from earlier work"}, "[5]": {"test_system": "mice", "assay": "Mouse forced swim test", "assay_type": "in vivo"}, "[6]": {"molecular_target": "T1, human α4β2-nAChRs", "assay": "86Rb+ ion flux assay, SH-EP1 cells", "assay_type": "cell-based", "conditions": "mixture of HS and LS α4β2-nAChRs", "in_short": "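Human α4β2-nAChRs stably expressed in SH-EP1 cells, as a mixture of high- and low-sensitivity forms. Agonist responses are expressed relative to a maximally efficacious concentration of the full agonist carbamylcholine. Inactivation of function is measured after a 10 min pre-exposure to test compound. Concentration-response curves are fitted by semi-logarithmic nonlinear regression.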"}, "[7]": {"assay": "Liver microsome stability, mouse", "assay_type": "in vitro ADME", "conditions": "mouse liver microsomes, 1 h, 2 μM"}, "[8]": {"molecular_target": "α4β2-nAChR (Rattus norvegicus, UniProt P09483+P12390)", "assay": "[3H]epibatidine binding competition, heterologously expressed α4β2-nAChR", "conditions": "from Ki values"}, "[9]": {"assay": "Liver microsome stability, human", "assay_type": "in vitro ADME", "conditions": "human liver microsomes, 1 h, 2 μM"}, "[10]": {"assay": "Liver microsome stability, rat", "assay_type": "in vitro ADME", "conditions": "rat liver microsomes, 1 h, 2 μM"}, "[11]": {"assay": "Liver microsome stability, dog", "assay_type": "in vitro ADME", "conditions": "dog liver microsomes, 1 h, 2 μM"}, "[12]": {"conditions": "intraperitoneally, 3 or 10 mg/kg"}},
  "note": "Where two headings read alike, the source gives them in different places.",
  "data": [
    {"smiles": "CN1CCC[C@H]1c1cccnc1", "note": "[compound 1, nicotine, reference compound]", "values": [
      {"measurement": "Agonism Hill slope", "setting": "[1]", "value": "1.0±0.1"},
      {"measurement": "Inactivation Hill Slope", "setting": "[1]", "value": "−0.8±0.09"}
    ]},
    {"smiles": "OCC[C@H]1C[C@@H]1c1cncc(OC[C@@H]2CCN2)c1", "note": "[compound 5]", "values": [
      {"measurement": "Agonism Efficacy at HS", "setting": "[1]; HS α4β2-nAChR, extrapolated using sazetidine-A as full agonist, ref [16]", "value": "92±6", "unit": "%"},
      {"measurement": "Inactivation Efficacy", "setting": "[1]; mixture of HS and LS, ref [16]", "value": "62±1", "unit": "%"},
      {"measurement": "Agonism Hill slope", "setting": "[1]; ref [16]", "value": "1.0±0.4"},
      {"measurement": "Inactivation Hill Slope", "setting": "[1]; ref [16]", "value": "−1.4±0.2"},
      {"measurement": "SmartCube behavioral signature", "setting": "[2]", "value": "signature of activity suggesting potential antidepressant-like effect"}
    ]},
    {"smiles": "CNC(=O)OCC[C@H]1C[C@@H]1c1cncc(OC[C@@H]2CCN2)c1", "note": "[compound 6]", "values": [
      {"measurement": "Ki", "setting": "[3]", "value": "22 ± 3", "unit": "nM"},
      {"measurement": "SmartCube behavioral signature", "setting": "[2]", "value": "signature of activity suggesting potential antidepressant-like effect"},
      {"measurement": "tested compound remained unchanged", "setting": "[4]", "value": 98, "unit": "%"}
    ]},
    {"smiles": "CC[C@H]1C[C@@H]1c1cncc(OC[C@@H]2CCN2)c1.O=C(O)C(F)(F)F", "note": "[compound 10, 3-[(2(S)-Azetidinyl)methoxy]-5-((1S,2S)-2-ethylcyclopropyl)pyridine Trifluoroacetate]", "values": [
      {"measurement": "SmartCube behavioral signature", "setting": "[2]", "value": "signature of activity suggesting potential antidepressant-like effect"},
      {"measurement": "effect in the forced swim test", "setting": "[5]; [12]", "value": "no significant effect"},
      {"measurement": "Agonism Hill slope", "setting": "[6]", "value": "1.1±0.2"},
      {"measurement": "Inactivation Hill Slope", "setting": "[6]", "value": "−1.1±0.3"}
    ]},
    {"smiles": "FCC[C@H]1C[C@@H]1c1cncc(OC[C@@H]2CCN2)c1.O=C(O)C(F)(F)F", "note": "[compound 12, 3-[(2(S)-Azetidinyl)methoxy]-5-[(1S,2R)-2-(2-fluoroethyl)cyclopropyl]pyridine Trifluoroacetate]", "values": [
      {"measurement": "SmartCube behavioral signature", "setting": "[2]", "value": "signature of activity suggesting potential antidepressant-like effect"},
      {"measurement": "effect in the forced swim test", "setting": "[5]; intraperitoneally or orally", "value": "antidepressant-like effect"},
      {"measurement": "minimal dose with significant reduction in immobility", "setting": "[5]; intraperitoneally or orally", "value": 3, "unit": "mg/kg"},
      {"measurement": "compound remained unchanged", "setting": "[7]", "value": "no less than 98%"},
      {"measurement": "selectivity for α4β2- over α3β4-nAChRs", "setting": "[8]", "value": "greater than 16000 fold"},
      {"measurement": "compound remained unchanged", "setting": "[9]", "value": "no less than 98%"},
      {"measurement": "compound remained unchanged", "setting": "[10]", "value": "no less than 98%"},
      {"measurement": "Agonism Hill slope", "setting": "[6]", "value": "1.3±0.5"},
      {"measurement": "Inactivation Hill Slope", "setting": "[6]", "value": "−1.2±0.4"},
      {"measurement": "compound remained unchanged", "setting": "[11]", "value": "no less than 98%"}
    ]},
    {"smiles": "FC(F)C[C@H]1C[C@@H]1c1cncc(OC[C@@H]2CCN2)c1.O=C(O)C(F)(F)F", "note": "[compound 13, 3-[(2(S)-Azetidinyl)methoxy]-5-[(1S,2R)-2-(2,2-difluoroethyl)cyclopropyl]pyridine Trifluoroacetate]", "values": [
      {"measurement": "SmartCube behavioral signature", "setting": "[2]", "value": "signature of activity suggesting potential antidepressant-like effect"},
      {"measurement": "effect in the forced swim test", "setting": "[5]; [12]", "value": "no significant effect"},
      {"measurement": "selectivity for α4β2- over α3β4-nAChRs", "setting": "[8]", "value": "greater than 16000 fold"},
      {"measurement": "Agonism Hill slope", "setting": "[6]", "value": "1.4±0.4"},
      {"measurement": "Inactivation Hill Slope", "setting": "[6]", "value": "−1.1±0.3"}
    ]},
    {"smiles": "CN[C@H]1CC[C@@H](c2ccc(Cl)c(Cl)c2)c2ccccc21", "note": "[sertraline, reference compound]", "values": [
      {"measurement": "effect on immobility in the forced swim test", "setting": "[5]; positive control, 20 mg/kg", "value": "expected decrease in immobility"}
    ]}
  ]
}
